The list is not random: actives were taken first. Their share in the collection is about 3.4%.
E-selectin induc: induces E-selectin expression in human endothelial cells; P16581; HUVEC E-selectin immunofluorescence imaging; normalized: neutral wells 0, TNF-alpha wells 100; activation, % at 7.58 µM; actives 0.37% (n = 260,000); AID 686992;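 active = mean E-selectin-positive cell signal at least 10% of the positive control, reached in at least 60% of replicates, without over 20% cell loss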
Target sequence (P16581 whole entry, looked up): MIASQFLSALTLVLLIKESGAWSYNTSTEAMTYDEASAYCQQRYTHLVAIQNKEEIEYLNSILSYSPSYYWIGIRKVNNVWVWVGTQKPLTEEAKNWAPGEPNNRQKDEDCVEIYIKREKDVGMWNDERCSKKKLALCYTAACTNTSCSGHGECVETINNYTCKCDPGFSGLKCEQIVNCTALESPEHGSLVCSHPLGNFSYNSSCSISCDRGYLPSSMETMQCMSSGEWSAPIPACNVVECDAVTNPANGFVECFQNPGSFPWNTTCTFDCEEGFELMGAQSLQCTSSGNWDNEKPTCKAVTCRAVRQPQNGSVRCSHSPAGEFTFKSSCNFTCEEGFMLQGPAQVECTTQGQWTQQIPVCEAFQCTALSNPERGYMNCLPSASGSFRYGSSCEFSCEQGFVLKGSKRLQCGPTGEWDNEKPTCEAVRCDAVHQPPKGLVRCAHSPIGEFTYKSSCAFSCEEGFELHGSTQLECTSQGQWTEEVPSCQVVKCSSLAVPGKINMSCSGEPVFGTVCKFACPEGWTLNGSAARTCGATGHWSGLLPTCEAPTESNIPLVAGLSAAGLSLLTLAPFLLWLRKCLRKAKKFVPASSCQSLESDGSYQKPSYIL
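Test system – human umbilical vein endothelial cells (HUVEC), E-selectin induction · Input – 3,000 HUVEC seeded per well · Buffer or medium – EGM-2, gelatin · Compound dosing – single-point compound dose · Detection – immunofluorescence imaging · Measure – percent E-selectin-positive cells · Controls – TNF-alpha high, DMSO low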
rRNA inh HTS: selective bacterial rRNA inhibition in E. coli; E. coli WT GFP vs humanized-ribosome RFP mutants, fluorescence, 24 h; hits give low values; DMSO median 0, no signal -100; GFP signal change (wild-type ribosome), % (no concentration beside the values); actives 1.6% (n = 350,000); AID 720706;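 active = significant combined selectivity score with lowered wild-type GFP, culture density cut under 30%, mutant RFP and density less affected; inactive = any of these conditions unmet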
S100A4 inh HTS: blocks human S100A4 binding to myosin IIA peptide; P26447; S100A4/TAMRA-MyoIIA peptide fluorescence polarization; inhibition, % at 10.7 µM; actives 0.14% (n = 360,000); AID 652163;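 active = mean inhibition of at least 70% across replicates, with every replicate also reaching that level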
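Compound dosing: one dose per compound; test system: human S100A4 monomer with TAMRA-labelled myosin IIA peptide; probe or stimulus: TAMRA-labelled myosin IIA heavy-chain peptide probe, 5 nM; medium: HEPES buffer with Ca2+, pH 7.2; schedule: 5 min incubation before reading; benchmarks: neutral control DMSO, positive control TFP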
SIRT5 block: blocks human SIRT5 desuccinylation of peptide. Q9NXA8. inhibition, % at 15 µM. actives 1.1% (n = 330,000). Purified SirT5, succinyl-peptide AMC, trypsin-coupled fluorescence; in the data active = inhibition above about 15%
MLL AF4-AF9 inh: blocks AF4 peptide binding to human AF9 | AlphaScreen, biotin-AF4 peptide binding to FLAG-AF9 | actives 0.47% (n = 350,000) | inhibition, % at 10 µM;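 active = every replicate reaching a set inhibition limit, whatever the replicate mean, cut at about 25% in these data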;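 also: 0% = plate neutral control median and 100% = total signal loss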
ERAP1 inh: ERAP1 (human) enzyme inhibition | Q9NZ08 | AID 652197 | actives 0.15% (n = 340,000) | recombinant ERAP1, Leu-AMC fluorescence, 60 min | inhibition, % at 10.7 µM;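 active = mean replicate inhibition of at least 30%, or all replicates individually reaching that 30% level; inactive = mean below 30% and not every replicate reaching it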;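 also: 0% = neutral control wells and 100% = L-leucinethiol positive control wells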
* marks the source's active call; other numbers are inactive results; i = inactive; x = not tested or not shown.

SMILES	E-selectin induc	rRNA inh HTS	S100A4 inh HTS	SIRT5 block	MLL AF4-AF9 inh	ERAP1 inh
CCN(CC)c1ccc(/C=N/NC(=O)c2ccoc2C)c(O)c1	x	-34.2*	-4.1	0.0	1.7	-8.6
COc1cccc(NC(=O)C2CCC(CNS(=O)(=O)c3cccs3)CC2)c1 (centres undefined)	x	-21.1*	-4.9	x	-2.3	1.6
Cc1cc(C(=O)Nc2ccc(Cl)cc2)n(-c2ccccc2)n1	41.1*	-1.7	-5.1	-4.1	-2.3	-2.5
CC(NCC(=O)Nc1cc(S(=O)(=O)N2CCCCCC2)ccc1Cl)c1ccccc1 (centres undefined)	0.6	-23.4*	-0.2	-0.5	-1.0	-1.7
C[C@@H]1CN([C@H](C)CO)C(=O)c2cccc(NS(=O)(=O)c3ccc(F)cc3)c2O[C@@H]1CN(C)S(=O)(=O)c1cccs1	35.6*	-3.4	-7.2	4.6	-2.3	2.2
CN1CCN(C2Cc3ccc(F)cc3Sc3cc(F)c(Cl)cc32)CC1 (centres undefined)	-7.2	-42.5*	0.0	1.0	12.4	8.3
CSc1nnc(-c2cccs2)n1C	x	14.3	-2.0	-1.0	0.8	3.8
Brc1ccc2[nH]c3c(c2c1)CCC3	1.2	-15.7*	-1.4	0.4	5.2	0.7
O=S1(=O)CC(N2CCCCC2)CN1Cc1ccccc1 (centres undefined)	3.5	8.8	-2.2	-0.7	-3.8	x
COc1ccc(C2c3ccc4ccccc4c3Oc3ncn(CCCO)c(=N)c32)cc1OC (centres undefined)	0.2	-19.5*	-4.5	-1.2	x	4.2
CC1=C(C(=O)OC2CCCCC2)C(c2ccccc2)NC(=O)N1 (centres undefined)	-0.1	-5.4	-1.5	0.5	-8.5	-0.4
COc1ccc2c3c(n(C)c2c1)[C@@H](CO)N(C(=O)NC(C)C)CC31CCN(C(C)=O)CC1	-0.3	0.4	x	x	-3.1	x
CCn1c(CCc2ccccc2)n[nH]c1=S	2.8	1.0	2.1	x	2.9	1.9
COc1ccc2nc(N3C(=O)C(O)=C(C(=O)c4ccco4)C3c3ccccc3OC)sc2c1 (centres undefined)	0.3	-31.8*	5.4	4.4	1.9	1.1
CCOc1ccc(S(=O)(=O)Nc2ccc(S(=O)(=O)N3CCCC3)cc2)cc1	x	-26.6*	44.5	x	x	2.2
CCCN1[C@@H]2c3ccc(-c4cccnc4)c(=O)n3C[C@H]1[C@H](CO)[C@H]2C(=O)NC1CCCC1	0.1	3.6	60.2	-1.4	-1.2	x
COC(=O)C[C@H]1CC[C@@H]2[C@@H](COc3ccc(NC(=O)NCc4ccccc4)cc3C(=O)N2C)O1	0.1	-1.9	x	x	x	x
COc1cc(/C=C2\NC(=O)NC2=O)cc(Br)c1OC	x	1.1	0.4	16.5*	0.7	-1.4
CCCN(CC1CC1)C(=O)CSc1ncnc2sccc12	2.7	-18.3*	48.0	-3.0	-7.5	6.1
CCC(=O)c1ccc(OCC(=O)NNC(=O)c2cc(C)oc2C)cc1	48.8*	-0.2	0.8	-0.1	-4.7	-0.9
CC(=O)c1cc(N2CCC(C(=O)O)CC2)ccc1[N+](=O)[O-]	x	2.9	-3.5	4.9	-0.7	5.3
O=C(CSCc1c(Cl)cccc1Cl)NCc1cccnc1	x	-9.1	-14.4	1.6	6.2	-3.7
CCN(CC)Cc1c(C(=O)N/N=C(\C)c2ccncc2)nnn1-c1nonc1N	-0.2	2.9	-1.5	-3.2	43.0*	-0.1
COc1cccc(C=NNC(=S)NC2CC3CCC2C3)c1O (centres undefined)	-0.2	x	5.8	x	1.3	-0.7
O=C(N/N=C/c1ccccn1)c1ccccc1	x	-25.5*	10.4	3.7	-9.8	-0.2
SMILES	E-selectin induc	rRNA inh HTS	S100A4 inh HTS	SIRT5 block	MLL AF4-AF9 inh	ERAP1 inh
CC(=O)Nc1ccc2c(c1)C(=O)N(C)[C@@H]1CC[C@@H](CC(=O)NCc3ccc(Cl)cc3)O[C@@H]1CO2	0.0	3.3	-0.7	x	0.5	-0.5
O=C(C[C@H]1C[C@H]2c3cc(NC(=O)Cc4ccncc4)ccc3O[C@H]2[C@H](CO)O1)NCCc1ccccc1	0.0	-2.1	7.1	-0.4	0.4	0.0
CCC[n+]1c(C)sc2c(OC)ccc(OC)c21	0.1	18.4	-0.4	-0.3	-5.5	51.6*
COc1ccc2c3c([nH]c2c1)[C@@H](CO)N(C(=O)C1CCCCC1)CC31CN(C(=O)c2ccncc2)C1	x	-2.7	x	x	x	x
C[C@@H]1CN([C@H](C)CO)C(=O)c2cccc(NC(=O)C3CCCCC3)c2O[C@H]1CN(C)S(C)(=O)=O	-6.2	-0.2	5.1	-8.5	-0.1	4.0
C[C@H]1CN([C@@H](C)CO)C(=O)c2cc(C#CCN(C)C)cnc2O[C@H]1CN(C)S(=O)(=O)c1ccccc1	-0.2	3.4	-20.5	63.3*	-1.6	-2.7
O=C(/C=C/c1ccco1)Nc1sc2c(c1C(=O)O)CCC2	x	-23.8*	-10.5	10.9	2.0	7.1
COc1ccc(S(=O)(=O)N(C)C[C@H]2Oc3ccc(NC(=O)Nc4ccc5c(c4)OCO5)cc3CC(=O)N([C@@H](C)CO)C[C@@H]2C)cc1	-17.3	-1.3	-31.8	x	x	0.2
C=CCN(CC=C)C(=O)COn1nnc2ccc(S(=O)(=O)N3CCOCC3)cc21	x	7.0	-16.9	-6.4	1.7	1.9
CNC(=O)C[C@@H]1CC[C@H]2[C@H](COc3ccc(NC(=O)Nc4ccc(F)cc4)cc3C(=O)N2C)O1	0.6	-0.1	3.1	2.3	1.5	-1.3
O=C(C1CCC1)N1CC[C@@H]2[C@H](CO)Nc3ccc(C#Cc4cccc(F)c4)cc3[C@@H]21	30.6*	-4.0	-23.2	5.0	-0.9	0.7
O=C(CSc1ncnc2c1nnn2Cc1ccc(F)cc1)NC1CCCCC1	2.2	-2.1	1.8	4.2	-1.4	-2.5
C/C=C/c1ccc2c(c1)O[C@H](CN(C)C(=O)Cc1cccnc1)[C@H](C)CN([C@H](C)CO)S2(=O)=O	-0.3	-0.8	-1.2	0.4	-0.1	-0.1
CC(C)NC(=O)N(C)C[C@@H]1Oc2ccc(NC(=O)Cn3cnnn3)cc2CC(=O)N([C@@H](C)CO)C[C@H]1C	66.3*	6.9	1.0	-4.2	-1.5	-0.7

High-throughput results (PubChem)
